Experimental data: ChEMBL document CHEMBL2150893, “Synthesis of β-ionone derived chalcones as potent antimicrobial agents” (2012)
≈ marks a conversion by molar mass, not a printed value. Calls of active or inactive are those of the source. The rule behind the calls is not given here.

Columns and labels:
Salmonella typhi = assay: Antibacterial activity against Salmonella typhi after 24 hrs by serial dilution method; assay type: functional, Salmonella enterica subsp. enterica serovar Typhi; details: Salmonella enterica
How it was run: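 Serial tube dilution MIC in nutrient broth. Bacteria were grown until OD600 reached 0.4-0.6. Tubes held 5 ml broth plus 1 ml compound at 0.78, 1.56, 3.12, 6.25, 12.5, 25 or 50 µg/ml and were shaken at 180 rpm for 24 h. Initial medium OD was read at 600 nm.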

Klebsiella pneumoniae = assay: Antibacterial activity against Klebsiella pneumoniae MTCC 530 after 24 hrs by serial dilution method; assay type: functional, organism-based
Pseudomonas aeruginosa = assay: Antibacterial activity against Pseudomonas aeruginosa MTCC 2642 after 24 hrs by serial dilution method; assay type: functional; details: MTCC 2642, 24 h
How it was run: (§1)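 Serial tube dilution MIC. Strains were grown in nutrient broth to an OD600 of 0.4-0.6. Compounds were tested at 0.78, 1.56, 3.12, 6.25, 12.5, 25 and 50 µg/ml, each in a separate tube containing 5 ml nutrient broth plus 1 ml compound solution. Tubes were incubated 24 h with shaking at 180 rpm. Growth was followed by optical density at 600 nm.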

Staphylococcus aureus = assay: Antibacterial activity against Staphylococcus aureus MTCC 96 after 24 hrs by serial dilution method; assay type: functional; details: MTCC 96, 24 h; how it was run: as §1
Bacillus subtilis = assay: Antibacterial activity against Bacillus subtilis MTCC 2451 after 24 hrs by serial dilution method; assay type: functional; details: MTCC 2451, 24 h; how it was run: as §1
Nannizzia gypsea = assay: Antifungal activity against Microsporum gypseum MTCC 4490 after 24 hrs by serial dilution method; assay type: functional; details: MTCC 4490, 24 h
How it was run: (§2)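 Fungal MIC by serial tube dilution. Dilutions of test compounds (1.9–500 µg/ml) were made from stock solution. Each tube held 1 ml nutrient broth and received 20 µl of standard strain culture.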

Candida albicans = assay: Antifungal activity against Candida albicans MTCC 3018 after 24 hrs by serial dilution method; assay type: functional; details: MTCC 3018, 24 h; how it was run: as §2
Aspergillus niger = assay: Antifungal activity against Aspergillus niger MTCC 1344 after 24 hrs by serial dilution method; assay type: functional; details: MTCC 1344, 24 h; how it was run: as §2
Saccharomyces cerevisiae = assay: Antifungal activity against Saccharomyces cerevisiae MTCC 172 after 24 hrs by serial dilution method; assay type: functional; details: MTCC 172, 24 h; how it was run: as §2
[1] = Antifungal activity against Cryptococcus gastricus MTCC 1715 after 24 hrs by serial dilution method; assay type: functional; details: Goffeauzyma gastrica; how it was run: as §2
Escherichia coli = assay: Antibacterial activity against Escherichia coli MTCC 82 after 24 hrs by serial dilution method; assay type: functional; details: MTCC 82, 24 h; how it was run: as §1

Row | SMILES | MIC (Salmonella typhi) [µg/mL] | Activity (Klebsiella pneumoniae) | MIC (Pseudomonas aeruginosa) [µg/mL] | MIC (Staphylococcus aureus) [µg/mL] | MIC (Bacillus subtilis) [µg/mL] | MIC (Nannizzia gypsea) [µg/mL] | MIC (Candida albicans) [µg/mL] | MIC (Aspergillus niger) [µg/mL] | MIC (Saccharomyces cerevisiae) [µg/mL] | MIC [1] [µg/mL] | MIC (Escherichia coli) [µg/mL]
1 | COc1cc(/C=C/C(=O)/C=C/C2=C(C)CCCC2(C)C)cc(OC)c1OC | 45 (≈ 121 µM) | inactive | 22.5 (≈ 60.7 µM) | 19.5 (≈ 52.6 µM) | > 100 |  |  |  |  |  | 
2 | COC1=CC(=O)C[C@@H](C)[C@]12Oc1c(Cl)c(OC)cc(OC)c1C2=O [GRISEOFULVIN] |  |  |  |  |  | 1.9 (≈ 5.39 µM) | 1.9 (≈ 5.39 µM) | 1.9 (≈ 5.39 µM) | 1.9 (≈ 5.39 µM) | 1.9 (≈ 5.39 µM) | 
3 | CC1=C(/C=C/C(=O)/C=C/c2ccoc2)C(C)(C)CCC1 | 74 (≈ 274 µM) |  | > 100 |  | 22.5 (≈ 83.2 µM) | > 100 | 74 (≈ 274 µM) | 61.4 (≈ 227 µM) | > 100 | 72.5 (≈ 268 µM) | > 100
4 | COc1ccc(/C=C/C(=O)/C=C/C2=C(C)CCCC2(C)C)cc1 | > 100 |  |  | 25 (≈ 80.5 µM) |  |  |  |  |  |  | > 100
5 | CC1=C(/C=C/C(=O)/C=C/c2cccnc2)C(C)(C)CCC1 | > 100 | inactive | 12.5 (≈ 44.4 µM) | 6.25 (≈ 22.2 µM) | 6.25 (≈ 22.2 µM) | > 100 | 35 (≈ 124 µM) | 3.9 (≈ 13.9 µM) | 10.5 (≈ 37.3 µM) | > 100 | 12.5 (≈ 44.4 µM)
6 | CC1=C(/C=C/C(=O)/C=C/c2ccccc2)C(C)(C)CCC1 | 12.5 (≈ 44.6 µM) | inactive | 12.5 (≈ 44.6 µM) | 3.12 (≈ 11.1 µM) | 3.12 (≈ 11.1 µM) | > 100 | > 100 | > 100 | 61.5 (≈ 219 µM) | 78 (≈ 278 µM) | 1.56 (≈ 5.56 µM)
7 | O=C(O)c1cn(C2CC2)c2cc(N3CCNCC3)c(F)cc2c1=O [CIPROFLOXACIN] |  |  | 1.8 (≈ 5.43 µM) | 1.2 (≈ 3.62 µM) | 0.75 (≈ 2.26 µM) |  |  |  |  |  | 0.9 (≈ 2.72 µM)
8 | CC1=C(/C=C/C(=O)/C=C/c2ccccc2C)C(C)(C)CCC1 | 55.5 (≈ 188 µM) | inactive |  | > 100 | 25 (≈ 84.9 µM) | > 100 | 72 (≈ 245 µM) | > 100 | 96 (≈ 326 µM) | > 100 | 30.5 (≈ 104 µM)
9 | CC1=C(/C=C/C(=O)/C=C/c2cccc3ccccc23)C(C)(C)CCC1 |  |  |  | 25 (≈ 75.6 µM) | 25 (≈ 75.6 µM) | 98 (≈ 297 µM) | 71.5 (≈ 216 µM) | 55 (≈ 166 µM) | > 100 | > 100 | 55.5 (≈ 168 µM)
10 | CC1=C(/C=C/C(=O)/C=C/c2ccc(Br)cc2)C(C)(C)CCC1 | > 100 |  | > 100 |  |  |  |  |  |  |  | > 100
11 | CC1=C(/C=C/C(=O)/C=C/c2ccc(Cl)cc2)C(C)(C)CCC1 | > 100 | inactive | 12.5 (≈ 39.7 µM) | 25 (≈ 79.4 µM) | 6.25 (≈ 19.9 µM) | > 100 | > 100 | > 100 | 12.5 (≈ 39.7 µM) | > 100 | 3.12 (≈ 9.91 µM)
12 | CC1=C(/C=C/C(=O)/C=C/c2ccccc2F)C(C)(C)CCC1 | > 100 |  |  | > 100 |  | > 100 | 44.5 (≈ 149 µM) | 9.9 (≈ 33.2 µM) | 11.4 (≈ 38.2 µM) | > 100 | > 100
13 | CC1=C(/C=C/C(=O)/C=C/c2ccc(Cl)c(Cl)c2)C(C)(C)CCC1 | > 100 |  |  | 32.5 (≈ 93 µM) | 25 (≈ 71.6 µM) |  |  |  |  |  | 22 (≈ 63 µM)
14 | COc1ccc(/C=C/C(=O)/C=C/C2=C(C)CCCC2(C)C)cc1OC | > 100 |  | 55.5 (≈ 163 µM) |  | 22.5 (≈ 66.1 µM) |  |  |  |  |  | 42 (≈ 123 µM)
15 | CC1=C(/C=C/C(=O)/C=C/c2ccccc2Br)C(C)(C)CCC1 |  |  | > 100 | 25 (≈ 69.6 µM) | 40.2 (≈ 112 µM) | > 100 | 31.2 (≈ 86.8 µM) | 7.6 (≈ 21.2 µM) | 3.9 (≈ 10.9 µM) | > 100 | 
16 | CC1=C(/C=C/C(=O)/C=C/c2ccccc2[N+](=O)[O-])C(C)(C)CCC1 | 25 (≈ 76.8 µM) | inactive | 3.12 (≈ 9.59 µM) | 6.25 (≈ 19.2 µM) | 3.12 (≈ 9.59 µM) | > 100 | > 100 | 32.4 (≈ 99.6 µM) | 42.5 (≈ 131 µM) | 58.4 (≈ 179 µM) | 12.5 (≈ 38.4 µM)
17 | OC(Cn1cncn1)(Cn1cncn1)c1ccc(F)cc1F [FLUCONAZOLE] |  |  |  |  |  | 1.9 (≈ 6.2 µM) | 3.9 (≈ 12.7 µM) | 1.9 (≈ 6.2 µM) | 1.9 (≈ 6.2 µM) | 31.2 (≈ 102 µM) | 
18 | CC1=C(/C=C/C(=O)/C=C/c2ccc(F)cc2)C(C)(C)CCC1 |  |  |  | 25.5 (≈ 85.5 µM) | 25 (≈ 83.8 µM) | > 100 | 12.5 (≈ 41.9 µM) | 15.6 (≈ 52.3 µM) | 15.6 (≈ 52.3 µM) | > 100 | > 100
19 | CC1=C(/C=C/C(=O)/C=C/c2ccc(C#N)cc2)C(C)(C)CCC1 | > 100 |  |  | 42 (≈ 138 µM) | > 100 | 90.5 (≈ 296 µM) | 80 (≈ 262 µM) | 52.4 (≈ 172 µM) | > 100 | > 100 | 37 (≈ 121 µM)
20 | CC1=C(/C=C/C(=O)/C=C/C=C/c2ccccc2)C(C)(C)CCC1 | 50 (≈ 163 µM) | inactive | > 100 | 6.25 (≈ 20.4 µM) | 3.12 (≈ 10.2 µM) | > 100 | > 100 | 25 (≈ 81.6 µM) | 80 (≈ 261 µM) | 55.5 (≈ 181 µM) | 6.25 (≈ 20.4 µM)
21 | CC1(C)S[C@@H]2[C@H](NC(=O)[C@H](N)c3ccc(O)cc3)C(=O)N2[C@H]1C(=O)O [AMOXICILLIN] | 0.9 (≈ 2.46 µM) |  | 1 (≈ 2.74 µM) | 0.5 (≈ 1.37 µM) | 0.5 (≈ 1.37 µM) |  |  |  |  |  | 0.12 (≈ 0.328 µM)
22 | COc1ccccc1/C=C/C(=O)/C=C/C1=C(C)CCCC1(C)C | > 100 |  | > 100 | 22.2 (≈ 71.5 µM) | 25 (≈ 80.5 µM) | 88.5 (≈ 285 µM) | > 100 | 92.5 (≈ 298 µM) | 61.4 (≈ 198 µM) | > 100 | 31.5 (≈ 101 µM)
23 | COc1ccccc1/C=C/C=C/C(=O)/C=C/C1=C(C)CCCC1(C)C | > 100 |  | 32.5 (≈ 96.6 µM) | > 100 | 25 (≈ 74.3 µM) | 71.5 (≈ 212 µM) | > 100 | 80 (≈ 238 µM) | 34 (≈ 101 µM) | 19.5 (≈ 58 µM) | > 100
24 | CC1=C(/C=C/C(=O)/C=C/c2ccccc2Cl)C(C)(C)CCC1 | > 100 |  | 12.5 (≈ 39.7 µM) | 1.56 (≈ 4.95 µM) | 0.78 (≈ 2.48 µM) | 94 (≈ 299 µM) | 11.5 (≈ 36.5 µM) | 33.5 (≈ 106 µM) | 12.5 (≈ 39.7 µM) | > 100 | 1.56 (≈ 4.95 µM)
25 | CC1=C(/C=C/C(=O)/C=C/c2ccc([N+](=O)[O-])cc2)C(C)(C)CCC1 | > 100 |  | 12.5 (≈ 38.4 µM) | 25 (≈ 76.8 µM) | 3.12 (≈ 9.59 µM) | 82 (≈ 252 µM) | 11.2 (≈ 34.4 µM) | 9.6 (≈ 29.5 µM) | 19.5 (≈ 59.9 µM) | 90.4 (≈ 278 µM) | 6.25 (≈ 19.2 µM)
26 | CC1=C(/C=C/C(=O)/C=C/c2ccc(C)cc2)C(C)(C)CCC1 | > 100 |  | 65 (≈ 221 µM) | > 100 | 25 (≈ 84.9 µM) | > 100 | 46 (≈ 156 µM) | > 100 | 40.5 (≈ 138 µM) | > 100 | 
